Assays:
CDK2/cyclin A = CDK2/cyclin A (Homo sapiens, UniProt P24941); assay: Biochemical assay CDK2/cyclin A; conditions: read-out: CDK2/cyclin A IC50; Table 1, degraders; tested in duplicate
CDK1/cyclin B = CDK1/cyclin B (Homo sapiens, UniProt P06493); assay: Biochemical assay CDK1/cyclin B; conditions: read-out: CDK1/cyclin B IC50; Table 1, degraders; tested in duplicate
CDK4 [1] = target: T1, CDK4 (Homo sapiens, UniProt P11802); assay: Immunoblot degradation in Jurkat cells, CDK4; format: cell-based; conditions: 6 hours, immunoblot (Figure 2B)
CDK1 = CDK1 (Homo sapiens, UniProt P06493); assay: Immunoblot degradation in Jurkat cells, CDK1; format: cell-based; conditions: 1 μM, 6 hours
CDK4 [2] = target: T1, CDK4; assay: Immunoblot degradation in OVCAR8 cells, CDK4; format: cell-based; conditions: OVCAR8 cells (Figure S2)
CDK2 = CDK2 (Homo sapiens, UniProt P24941); assay: Immunoblot degradation in Jurkat cells, CDK2; format: cell-based; conditions: 1 μM, 6 hours
Summary of the method: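 Jurkat cells exposed 6 h to test compound, at 1 μM in the initial degrader screen and otherwise at the indicated concentrations, then CDK2 read by immunoblot. Cereblon dependence was checked with an analogue carrying a methylated glutarimide that cannot engage cereblon, under the same 6 h conditions.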

CDK5 = CDK5 (Homo sapiens, UniProt Q00535); assay: Immunoblot degradation in Jurkat cells, CDK5; format: cell-based; conditions: 6 hours, immunoblot (Figure 2B)
CDK9 = CDK9 (Homo sapiens, UniProt P50750); assay: Immunoblot degradation in Jurkat cells, CDK9; format: cell-based; conditions: 6 hours, immunoblot (Figure 2B)
CDK7 = CDK7 (Homo sapiens, UniProt P50613); assay: Immunoblot degradation in Jurkat cells, CDK7; format: cell-based; conditions: 6 hours, immunoblot (Figure 2B)
CDK6 [3] = target: T2, CDK6 (Homo sapiens, UniProt Q00534); assay: Immunoblot degradation in OVCAR8 cells, CDK6; format: cell-based; conditions: OVCAR8 cells (Figure S2)
CDK6 [4] = target: T2, CDK6; assay: Immunoblot degradation in Jurkat cells, CDK6; format: cell-based; conditions: 6 hours, immunoblot (Figure 2B)

CDK1/cyclin B, sequence (P06493 whole entry): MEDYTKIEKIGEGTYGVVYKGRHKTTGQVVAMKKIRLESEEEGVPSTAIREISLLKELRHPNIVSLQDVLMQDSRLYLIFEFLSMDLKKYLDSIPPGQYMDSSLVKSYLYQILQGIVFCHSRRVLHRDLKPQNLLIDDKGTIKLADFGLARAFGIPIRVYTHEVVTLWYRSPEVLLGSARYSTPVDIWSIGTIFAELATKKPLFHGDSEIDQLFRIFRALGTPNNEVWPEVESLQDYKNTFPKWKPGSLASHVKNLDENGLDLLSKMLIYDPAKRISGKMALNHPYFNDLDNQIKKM
CDK1/cyclin B, sequence (P14635 whole entry partner): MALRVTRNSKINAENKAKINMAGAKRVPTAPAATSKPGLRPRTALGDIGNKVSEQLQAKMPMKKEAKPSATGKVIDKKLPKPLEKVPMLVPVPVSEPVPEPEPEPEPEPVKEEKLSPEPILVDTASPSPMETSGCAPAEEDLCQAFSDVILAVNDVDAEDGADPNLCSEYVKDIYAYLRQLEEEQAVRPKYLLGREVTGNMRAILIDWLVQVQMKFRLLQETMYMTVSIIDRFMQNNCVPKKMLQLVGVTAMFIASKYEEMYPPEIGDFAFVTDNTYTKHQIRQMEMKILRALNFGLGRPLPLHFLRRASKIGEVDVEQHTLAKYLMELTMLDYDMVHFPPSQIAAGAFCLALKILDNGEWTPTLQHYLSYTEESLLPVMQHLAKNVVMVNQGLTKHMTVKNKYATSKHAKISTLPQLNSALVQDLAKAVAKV
T2 sequence (Q00534 whole entry): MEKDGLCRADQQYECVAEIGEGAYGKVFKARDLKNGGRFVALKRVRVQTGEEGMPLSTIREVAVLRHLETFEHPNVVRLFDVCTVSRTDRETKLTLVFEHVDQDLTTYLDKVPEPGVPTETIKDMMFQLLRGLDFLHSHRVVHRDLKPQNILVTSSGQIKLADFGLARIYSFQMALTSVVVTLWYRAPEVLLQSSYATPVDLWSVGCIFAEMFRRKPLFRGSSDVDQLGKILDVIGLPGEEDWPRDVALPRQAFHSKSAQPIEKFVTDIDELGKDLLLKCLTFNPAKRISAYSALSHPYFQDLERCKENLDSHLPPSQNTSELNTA
CDK1, sequence (P06493 whole entry): as the sequence (P06493 whole entry) above
T1 sequence (P11802 whole entry): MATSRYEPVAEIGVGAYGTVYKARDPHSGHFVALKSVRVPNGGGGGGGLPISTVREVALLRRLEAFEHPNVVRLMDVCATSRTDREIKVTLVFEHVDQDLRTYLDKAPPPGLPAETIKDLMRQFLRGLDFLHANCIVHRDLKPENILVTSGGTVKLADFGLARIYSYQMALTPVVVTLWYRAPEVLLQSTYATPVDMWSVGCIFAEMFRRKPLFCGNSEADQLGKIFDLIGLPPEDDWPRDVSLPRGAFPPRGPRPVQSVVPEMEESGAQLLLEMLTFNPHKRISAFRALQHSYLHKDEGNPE
CDK7, sequence (P50613 whole entry): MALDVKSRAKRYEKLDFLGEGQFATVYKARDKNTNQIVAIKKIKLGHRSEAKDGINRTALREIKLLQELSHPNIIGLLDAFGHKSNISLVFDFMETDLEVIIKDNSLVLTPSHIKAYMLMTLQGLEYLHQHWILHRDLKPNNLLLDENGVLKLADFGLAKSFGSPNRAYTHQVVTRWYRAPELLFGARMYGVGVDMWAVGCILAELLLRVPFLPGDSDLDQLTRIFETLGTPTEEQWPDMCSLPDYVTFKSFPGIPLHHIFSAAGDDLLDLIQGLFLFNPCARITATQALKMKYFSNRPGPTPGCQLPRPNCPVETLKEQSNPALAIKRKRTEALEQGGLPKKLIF
CDK5, sequence (Q00535 whole entry): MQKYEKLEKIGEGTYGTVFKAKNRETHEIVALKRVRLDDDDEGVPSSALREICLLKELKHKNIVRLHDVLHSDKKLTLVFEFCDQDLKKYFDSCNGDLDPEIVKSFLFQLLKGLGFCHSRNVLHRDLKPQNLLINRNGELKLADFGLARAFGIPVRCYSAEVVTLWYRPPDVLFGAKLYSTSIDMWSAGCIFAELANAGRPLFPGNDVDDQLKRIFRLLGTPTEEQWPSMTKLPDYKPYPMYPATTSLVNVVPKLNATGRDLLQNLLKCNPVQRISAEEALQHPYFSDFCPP
CDK9, sequence (P50750 whole entry): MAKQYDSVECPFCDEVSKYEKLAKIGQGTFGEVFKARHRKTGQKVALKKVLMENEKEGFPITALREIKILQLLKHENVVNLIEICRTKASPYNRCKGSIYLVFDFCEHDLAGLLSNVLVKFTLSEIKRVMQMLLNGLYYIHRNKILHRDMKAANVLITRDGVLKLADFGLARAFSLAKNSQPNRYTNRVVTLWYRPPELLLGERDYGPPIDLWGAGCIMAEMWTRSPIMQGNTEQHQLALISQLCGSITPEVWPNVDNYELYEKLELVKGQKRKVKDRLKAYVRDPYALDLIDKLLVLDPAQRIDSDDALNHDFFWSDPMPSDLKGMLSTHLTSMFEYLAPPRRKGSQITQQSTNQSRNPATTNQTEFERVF

| SMILES | IC50 (CDK2/cyclin A) [nM] | IC50 (CDK1/cyclin B) [nM] | CDK4 degradation (CDK4 [1]) | CDK1 degradation (CDK1) | CDK4 degradation (CDK4 [2]) | CDK2 degradation (CDK2) | CDK5 degradation (CDK5) | CDK9 degradation (CDK9) | CDK7 degradation (CDK7) | CDK6 degradation (CDK6 [3]) | CDK6 degradation (CDK6 [4]) |
| --- | --- | --- | --- | --- | --- | --- | --- | --- | --- | --- | --- |
| NC(=O)c1c(F)cccc1Nc1nc(NC2CCN(S(=O)(=O)CCNC(=O)CCOCCOCCOCCOCCOc3cccc4c3C(=O)N(C3CCC(=O)NC3=O)C4=O)CC2)ncc1Br (stereo not drawn) [TMX-1111] | 6.4 | 9.5 | – | – | – | – | – | – | – | – | – |
| NC(=O)c1c(F)cccc1Nc1nc(NC2CCN(S(=O)(=O)CCNC(=O)CCOCCOCCOCCOCCOCCOCCOCCOCCOc3cccc4c3C(=O)N(C3CCC(=O)NC3=O)C4=O)CC2)ncc1Br (stereo not drawn) [TMX-1146] | 7.3 | 15.5 | – | – | – | – | – | – | – | – | – |

Continued, values first:

| IC50 (CDK2/cyclin A) [nM] | IC50 (CDK1/cyclin B) [nM] | CDK4 degradation (CDK4 [1]) | CDK1 degradation (CDK1) | CDK4 degradation (CDK4 [2]) | CDK2 degradation (CDK2) | CDK5 degradation (CDK5) | CDK9 degradation (CDK9) | CDK7 degradation (CDK7) | CDK6 degradation (CDK6 [3]) | CDK6 degradation (CDK6 [4]) | SMILES |
| --- | --- | --- | --- | --- | --- | --- | --- | --- | --- | --- | --- |
| 4.9 | 11.6 | – | – | – | – | – | – | – | – | – | NC(=O)c1c(F)cccc1Nc1nc(NC2CCN(S(=O)(=O)CCNC(=O)CCOCCOCCOc3cccc4c3C(=O)N(C3CCC(=O)NC3=O)C4=O)CC2)ncc1Br (stereo not drawn) [TMX-1128] |
| 28.7 | 8.5 | potently degraded | no CDK1 degradation was observed | not degraded | induced CDK2 degradation | potently degraded | not degraded | not degraded | not degraded | potently degraded | NC(=O)c1c(F)cccc1Nc1nc(NC2CCN(S(=O)(=O)CCNC(=O)CCCCCCCCOc3cccc4c3C(=O)N(C3CCC(=O)NC3=O)C4=O)CC2)ncc1Br (stereo not drawn) [TMX-1160] |
| 17.1 | 8.5 | – | no CDK1 degradation was observed | – | induced CDK2 degradation | – | – | – | – | – | NC(=O)c1c(F)cccc1Nc1nc(NC2CCN(S(=O)(=O)CCNC(=O)CCCCCCCOc3cccc4c3C(=O)N(C3CCC(=O)NC3=O)C4=O)CC2)ncc1Br (stereo not drawn) [TMX-1162] |

— paper PMC7703486 (Angewandte Chemie (International ed. in English), 2020)
